# GPR7 antag – blocks human GPR7 receptor signaling; GPR7-expressing cells, fluorescence antagonist assay; inhibition, % at 4.4 µM; 1.1% of 290,000 active; AID 1861; in the data active = inhibition above about 16%, passing the limit was not always enough;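 also: cells stimulated with the agonist NPW; 0% = agonist with vehicle and 100% = vehicle without agonist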
# Target sequence (P48145 whole entry, looked up): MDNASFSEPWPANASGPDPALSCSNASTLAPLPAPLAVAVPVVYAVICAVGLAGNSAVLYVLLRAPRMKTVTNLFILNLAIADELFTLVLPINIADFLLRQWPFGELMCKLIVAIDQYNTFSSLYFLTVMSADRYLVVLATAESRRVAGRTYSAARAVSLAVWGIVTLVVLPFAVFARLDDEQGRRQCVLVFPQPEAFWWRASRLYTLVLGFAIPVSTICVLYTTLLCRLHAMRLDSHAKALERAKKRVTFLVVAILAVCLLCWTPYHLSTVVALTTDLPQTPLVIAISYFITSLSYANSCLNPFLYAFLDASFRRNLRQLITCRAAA
# CHO parental Ca – signal in parental CHO cells, OX1R antagonist counter-screen; parental CHO-K1, ATP-induced calcium, Fluo-8 fluorescence; inhibition, % at 5.6 µM; 0.63% of 330,000 active; AID 463079;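 active = inhibition above that plate's mean sample inhibition plus 3 SD, cut at about 26% in these data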;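 also: 0% = ATP-challenged DMSO wells and 100% = DMSO wells without ATP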
#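 test system = CHO parental line | reagent = ATP stimulus | measured by = intracellular calcium via Fluo-8 no-wash fluorescent dye | control set = ATP and no-ATP DMSO wells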
# TAAR1 antag – antagonists of human TAAR1; Q96RJ0; CHO RD-HGA16 TAAR1, Fluo-8 calcium fluorescence, antagonist; inhibition, % at 3 µM; 1.5% of 360,000 active; AID 624466;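 active = inhibition above a per-plate cutoff, the mean inhibition of test compounds on that plate plus 3 SD, cut at about 49% in these data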;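 also: 0% = DMSO plus EC80 beta-PEA response and 100% = DMSO alone without agonist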
# Target sequence (Q96RJ0 whole entry, looked up): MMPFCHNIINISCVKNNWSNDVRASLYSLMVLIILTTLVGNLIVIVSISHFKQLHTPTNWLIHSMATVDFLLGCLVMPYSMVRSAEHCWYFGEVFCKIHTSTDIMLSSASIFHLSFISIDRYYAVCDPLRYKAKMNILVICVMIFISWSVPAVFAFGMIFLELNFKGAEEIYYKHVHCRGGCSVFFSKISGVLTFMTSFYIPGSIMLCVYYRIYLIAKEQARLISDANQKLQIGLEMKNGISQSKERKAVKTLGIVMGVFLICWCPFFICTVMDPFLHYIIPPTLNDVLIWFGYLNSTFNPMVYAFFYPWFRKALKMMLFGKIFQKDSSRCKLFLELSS
#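 Material: CHO RD-HGA16 cells bearing hTAAR1; compound dosing: one-point dosing, 3 µM nominal final; schedule: dye loading 75 min at 37 °C, then 30 min room temperature; measured by: calcium fluorescence with Fluo-8; control set: vehicle and agonist controls; replication: n of 1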
# TAAR1 agonist – human TAAR1 agonism; activation, % at 3 µM; AID 624467; CHO RD-HGA16 TAAR1, Fluo-8 calcium fluorescence; vehicle wells 0%, saturating PEA agonist 100%; 0.99% of 360,000 active; Q96RJ0;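 active = activation above the mean activation of all test compounds in the run plus 3 SD, cut at about 38% in these data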
#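 Assay system: CHO-derived RD-HGA16 cells with stable Gα16 and human TAAR1; timing: 17-24 h seeding, 75 min 37 °C dye, 30 min RT; read-out: % activation from peak over basal fluorescence ratio, DMSO-to-PEA scaled; measured by: kinetic Fluo-8 calcium fluorescence; benchmarks: low control DMSO, high control PEA (EC100); doses: 3 µM single concentration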
# OX1R antag-1 – OX1R (human) antagonism; O43613; inhibition, % at 6.6 µM; OX1R-expressing cells, FRET antagonist read-out; 1.8% of 330,000 active; in the data active = inhibition mostly above about 38%, no sharp cut-off; inactive = mostly below about 40%;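 also: 0% = agonist challenge alone and 100% = reference antagonist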
# OX1R antag-2 – antagonists of human orexin 1 receptor. 0.43% of 330,000 active. O43613. CHO/OX1R cells, Fluo-8 calcium fluorescence, orexin A. inhibition, % at 5 µM. AID 434989;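 active = inhibition above its plate's threshold, mean inhibition of all tested compounds on the plate plus 3 SD, cut at about 37% in these data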;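 also: 0% = orexin A challenge wells and 100% = SB-334867-A antagonist wells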
# TAAR1 ag conf – human TAAR1 agonism, confirmed | shares compounds with TAAR1 agonist | CHO RD-HGA16 TAAR1, Fluo-8 calcium fluorescence; scaled: DMSO 0%, maximal phenethylamine 100% | activation, % at 3 µM | 82% of 2,400 active | AID 651783;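 active = activation above a cutoff set at the run's mean compound activation plus 3 SD, cut at about 39% in these data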
# Ga16 nonsel ag – counter-screen for TAAR1 agonists: nonselective agonists in parental cells; CHO-Ga16 parental, Fluo-8 calcium fluorescence; normalized to maximal ATP response, DMSO zero; shares compounds with TAAR1 agonist; AID 651787; 50% of 2,400 active; activation, % at 3 µM;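 active = activation above the run cutoff, the mean activation over all tested wells plus 3 SD, cut at about 12% in these data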;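 also: 0% = DMSO wells and 100% = maximal ATP response on the peak over basal ratio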
# TAAR1 desens – human TAAR1 agonist that also desensitizes the receptor | inhibition, % at 3 µM | AID 651951 | 46% of 2,400 active | CHO RD-HGA16 hTAAR1, Fluo-8 calcium, beta-PEA response inhibition | shares compounds with TAAR1 agonist;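 active = inhibition above the run cutoff, the mean inhibition of all test compounds plus 3 SD, cut at about 49% in these data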;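 also: beta-PEA stimulus applied at its EC80; loss of beta-PEA calcium signal after compound pretreatment read as receptor desensitization; 0% = DMSO with beta-PEA at EC80 and 100% = DMSO alone without agonist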
# Ga16 antag count – nonselective Ga16 antagonism, counter-screen; AID 651952; shares compounds with TAAR1 agonist; 39% of 2,400 active; inhibition, % at 3 µM; CHO-Ga16 ATP-induced calcium, Fluo-8 fluorescence;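 active = inhibition above the plate's mean compound inhibition plus 3 SD, computed per plate, cut at about 22% in these data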;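 also: 0% = EC80 ATP with DMSO and 100% = DMSO wells without ATP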
# Numbers without * were called inactive; / = not tested or not shown. A selection: hits, their analogues and other compounds. The true share with any hit is near 4.5%.
SMILES,GPR7 antag,CHO parental Ca,TAAR1 antag,TAAR1 agonist,OX1R antag-1,OX1R antag-2,TAAR1 ag conf,Ga16 nonsel ag,TAAR1 desens,Ga16 antag count
CCOC(=O)N1CCC(NC(=O)c2cnn3c(C(F)(F)F)cc(-c4cccc(OC)c4)nc23)CC1,/,-24.9,1.8,71.2*,9.7,-12.1,2.8,4.0,19.1,15.9
CC(NC(=O)C1=CC=CN2CCS(=O)(=O)N=C12)c1ccc(Cl)cc1Cl (stereo not drawn),/,-15.9,-13.4,14.7,-0.8,-22.6,/,/,/,/
Cc1cc(C)c2c(=O)n(CC(=O)Nc3ccc(Br)c(C)c3)sc2n1,-6.0,-2.4,53.5*,85.8*,15.1,-5.2,100.5*,67.8*,70.8*,64.0*
COC(=O)C1=C(C)N(Cc2ccc(C(F)(F)F)cc2)C(=NCc2ccccc2C(F)(F)F)NC1c1ccc(C(F)(F)F)cc1 (stereo not drawn),/,/,-13.4,1.9,/,/,/,/,/,/
O=C(COC(=O)/C=C/c1ccccc1Cl)NC1CCCCCC1,-9.7,-8.9,52.8*,49.2*,5.3,-10.6,23.9,5.1,33.2,11.0
CCc1ccc(CNC(=O)CCCn2c(=O)c3cccn3c3cccnc32)cc1,-7.3,-25.3,-30.7,1.8,9.7,-15.7,/,/,/,/
O=C(CN(c1ccc(Cl)c(Cl)c1)S(=O)(=O)c1ccccc1)N1CCc2ccccc2C1,-8.8,-14.0,9.6,57.5*,73.7*,39.8,75.5*,4.6,32.0,12.3
CCOC(=O)c1nn(-c2ccc(F)cc2)c(-c2ccccc2)c1C(=O)c1ccccc1,-5.1,-17.9,0.5,1.4,29.8,-11.3,/,/,/,/
O=C(CC[C@H]1O[C@@H](n2ccc(=O)[nH]c2=O)[C@H](O)[C@@H]1O)NCC1CCCO1 (stereo partly drawn),/,/,-2.5,-0.6,/,/,/,/,/,/
C[C@@H]1COc2cc(NCCO)ccc2S(=O)(=O)N1,/,/,9.4,2.1,/,/,/,/,/,/
C=CCNc1nc(-c2ccccc2)nc(-n2ccnc2)n1,-13.7,-5.7,23.6,46.3*,14.2,-25.0,-4.0,-1.4,0.1,11.5
COc1ccc(N2C(=O)CN(Cc3ccc(OC)c(OC)c3)C2=S)cc1,1.2,-3.3,31.1,153.9*,19.1,-19.9,13.0,3.3,3.1,6.6
CC(C)C[C@H](NC(=O)[C@@H]1Cc2ccccc2CN1)C(=O)Nc1ccc(C(C)C)cc1,-4.9,-22.5,5.7,5.9,6.2,-31.7,/,/,/,/
CCCNC(=O)Cn1cnc2sc(C(=O)N3CCN(Cc4ccc5c(c4)OCO5)CC3)c(C)c2c1=O,-7.9,5.5,2.9,1.1,7.7,-4.2,/,/,/,/
O=C(N/N=C/c1cccc([N+](=O)[O-])c1)c1ccc2nc[nH]c2c1,-16.7,-6.6,40.9,6.2,38.0,-10.4,/,/,/,/
O=[N+]([O-])c1ccc(/C=C/C2=NN(c3ccccc3)C(c3ccco3)C2)cc1 (stereo not drawn),11.9,68.8*,74.7*,79.6*,15.2,79.9*,128.4*,198.2*,89.7*,94.5*
C#CCNC(=O)C[C@H]1C[C@@]2(C(=O)OC)C(=C[C@H](C(C)(C)C)O[C@@H]2C)N(CCC2=CCCCC2)C1=O,/,/,-23.4,-2.4,/,/,/,/,/,/
CCCCCCCCCCCCC/C=C/[C@@H](O)[C@@H](N)CO,/,18.2,-8.1,38.7*,3.6,13.3,82.7*,65.4*,13.1,23.1*
O=C(NCCc1ccccc1)c1cc2ncc(Br)cn2n1,5.6,-2.6,0.7,47.6*,21.2,-10.9,57.1*,1.4,21.9,11.8
CCN(CC)c1ccc(/C=C(\C#N)C(=O)c2ccc(Br)cc2)cc1,8.8,54.4*,90.9*,214.6*,12.9,78.2*,314.9*,325.0*,105.0*,102.6*
NNCCc1ccccc1,0.3,-21.4,30.0,75.4*,15.8,-13.4,93.8*,1.8,76.3*,4.9
Oc1c(C=Nc2cccc3cccnc23)sc2ccccc12,-8.9,49.0*,93.6*,129.5*,43.5,99.0*,38.9*,68.9*,57.9*,68.8*
N#CCCn1cc(/C=N/O)c(-c2ccccc2)n1,-13.2,0.3,-1.9,7.4,3.8,-2.0,/,/,/,/
COc1ccc2cc(C(c3nnnn3C3CCCC3)N3CCc4ccccc4C3)c(=O)[nH]c2c1 (stereo not drawn),-5.8,-11.6,-1.6,45.7*,11.2,-23.4,38.7*,2.8,3.3,13.1
CCOc1ccc(NC(=O)C2CC(=O)N(CC)C(=Nc3ccc4c(c3)OCO4)S2)cc1 (stereo not drawn),-9.3,-19.4,47.9,12.3,0.7,-21.3,/,/,/,/
SMILES,GPR7 antag,CHO parental Ca,TAAR1 antag,TAAR1 agonist,OX1R antag-1,OX1R antag-2,TAAR1 ag conf,Ga16 nonsel ag,TAAR1 desens,Ga16 antag count
FC(F)(F)c1cc(CCN2CCNC[C@@H]2Cc2ccccc2)cc(C(F)(F)F)c1,/,6.1,-0.6,57.1*,-0.7,-8.5,58.5*,16.7*,32.6,18.5
CN(CCNC(=O)c1ccc(CS(=O)(=O)c2ccc(Br)cc2)o1)CCc1ccccc1,1.1,-1.7,-19.1,53.2*,2.5,-32.1,51.3*,2.4,14.3,9.8
COc1ccc2oc(C(=O)OC(C)C(=O)NCc3ccccc3)c(C)c2c1 (stereo not drawn),/,-35.2,-1.7,-0.3,6.1,-33.0,/,/,/,/
CCOc1ncccc1C(=O)Nc1ccc2c(C)cc(=O)oc2c1,-12.1,1.1,-8.0,1.6,7.9,-18.8,/,/,/,/
CC(=O)C1=C(C)N(Cc2ccc(Br)cc2)C(=S)NC1c1ccc(F)cc1 (stereo not drawn),/,/,2.4,2.9,/,/,/,/,/,/
Cc1ccc(Cl)cc1NC(=O)CN1C(=O)NC(C)(C2CC2)C1=O (stereo not drawn),/,-15.9,-17.0,2.9,2.4,-10.6,/,/,/,/
CCN(CC)c1ccc(/C=N/N2C(=O)c3ccccc3C2=O)c(O)c1,-6.6,-1.3,16.9,0.6,9.0,-6.1,/,/,/,/
COc1ccccc1CNC(=O)CC1C(=O)NCCN1C1Cc2ccccc2C1 (stereo not drawn),3.3,-24.5,19.2,69.6*,30.5,-20.0,72.4*,5.2,2.7,-1.5
COc1ccc(OC)c(CCNC(=O)Cn2nc(C)c3c(C)n(-c4ccc(C)cc4)nc3c2=O)c1,-4.1,-22.1,-5.1,4.7,12.5,-19.0,/,/,/,/
